Activity calls are given as the source filed them. The rule behind the calls is not given here. Where a SMILES comes first, the peptide text is derived from it. [ ]: non-standard residue; d: D form. The star is where a group is joined. Palmitoyl = CCCCCCCCCCCCCCCC(=O)*; X1 = O=[N+]([O-])c1ccc(*)c2onnc12; βAla = NCCC(=O)O
How the values were obtained:
[1] = tested on: Influenza A virus; test: Antiviral activity against influenza A virus Hong Kong/8/1968(H3N2) infected in HEK293T cells assessed as inhibition of viral replicon activity incubated for 30 hrs by dual-Glo luciferase assay; format: functional, organism-based
Method in brief: (§1)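 HEK293T cells (2.5 × 10^4/well) transfected with plasmids for NP, PB1, PB2, PA plus p0LN-S-Luc firefly and pRL-SV40 Renilla reporters; serially diluted compound added 6 h post-transfection, luciferase read after 30 h by Dual-Glo. Activity = firefly/Renilla ratio; % inhibition normalized to positive and negative controls, curve-fitted; three independent measurements.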

[2] = Drug distribution in cell membrane of MDCK cells incubated for 0.5 hrs by confocal microscopy; format: ADME, cell-based, Canis lupus familiaris; details: dog
Method in brief: (§2)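 MDCK cells were pre-stained with 100 nM LysoTracker Red for 1.5 h and washed. They were then given 5 μM NBD-labelled lipopeptide in phenol-red-free DF-12 at 37 °C, 5% CO2. Confocal imaging with a 20× objective was done at 10 min, 30 min, 1 h, 2 h and 4 h. Peptide was read in the FITC channel and acidic compartments in the red channel, with colocalization assessed on merged images.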

[3] = tested on: Influenza A virus; test: Antiviral activity against Influenza A virus (A/Puerto Rico/8/1934(H1N1)) infected in HEK293T cells assessed as inhibition of viral replicon activity incubated for 30 hrs by dual-Glo luciferase assay; format: functional, organism-based; method in brief: as §1
[4] = Drug distribution in acidic vesicles intracellular compartments of MDCK cells incubated for 4 hrs by LysoTracker Red DND-99 staining based confocal microscopy; format: ADME, cell-based, Canis lupus familiaris; details: dog; method in brief: as §2
[5] = Drug distribution in acidic vesicles intracellular compartments of MDCK cells incubated for 1 hrs by LysoTracker Red DND-99 staining based confocal microscopy; format: ADME, cell-based, Canis lupus familiaris; details: dog; method in brief: as §2

CCCCCCCCCCCCCCCC(=O)NCCCC[C@H](NC(=O)CCNC(=O)[C@H](CCCCN)NC(=O)[C@H](CCCCN)NC(=O)[C@H](CCC(N)=O)NC(=O)[C@@H](NC(=O)[C@H](CCC(=O)O)NC(=O)[C@H](CCC(=O)O)NC(=O)[C@@H](NC(=O)[C@H](CCCCN)NC(=O)[C@H](CCCCN)NC(=O)[C@H](CCC(N)=O)NC(=O)[C@@H](NC(=O)[C@H](CCC(=O)O)NC(=O)[C@H](CCC(=O)O)NC(=O)[C@@H](NC(=O)[C@H](CCCCN)NC(=O)[C@H](CCCCN)NC(=O)[C@H](CCC(N)=O)NC(=O)[C@@H](NC(=O)[C@H](CCC(=O)O)NC(=O)[C@H](CCC(=O)O)NC(=O)[C@@H](NC(=O)[C@H](CCCCN)NC(=O)[C@H](CCCCN)NC(=O)[C@H](CCC(N)=O)NC(=O)[C@@H](NC(=O)[C@H](CCC(=O)O)NC(=O)[C@H](CCC(=O)O)NC(=O)[C@@H](NC(=O)[C@H](CCCCN)NC(=O)[C@H](CCCCN)NC(=O)[C@H](CCC(N)=O)NC(=O)[C@@H](NC(=O)[C@H](CCC(=O)O)NC(=O)[C@H](CCC(=O)O)NC(=O)[C@@H](NC(=O)CCNc1ccc([N+](=O)[O-])c2nnoc12)[C@@H](C)CC)[C@@H](C)CC)[C@@H](C)CC)[C@@H](C)CC)[C@@H](C)CC)[C@@H](C)CC)[C@@H](C)CC)[C@@H](C)CC)[C@@H](C)CC)[C@@H](C)CC)C(N)=O ({X1-βAla}-IEEIQKKIEEIQKKIEEIQKKIEEIQKKIEEIQKK[βAla]K(Palmitoyl)-NH2)
inhibition [1]: Active
Drug uptake [2]: Active
inhibition [3]: Active
Drug uptake [4]: Active
Drug uptake [5]: Active

— ChEMBL document CHEMBL4196194, “De Novo Design of α-Helical Lipopeptides Targeting Viral Fusion Proteins: A Promising Strategy for Relatively Broad-Spectrum Antiviral Drug Discovery” (J Med Chem, 2018)
